Results: ChEMBL document CHEMBL3352248, “Converting potent indeno[1,2-b]indole inhibitors of protein kinase CK2 into selective inhibitors of the breast cancer resistance protein ABCG2” (J Med Chem, 2015)
pIC50: −log10 of the molar value. Activity calls are given as the source filed them. The calls are words filed in the database; no cut-off is given here.

How the values were obtained:
[1] = molecular target: T1, Broad substrate specificity ATP-binding cassette transporter ABCG2 (Homo sapiens, UniProt Q9UNQ0); test: Inhibition of ABCG2 (unknown origin) expressed in HEK293 cells assessed as reduction in mitoxantrone efflux after 30 mins by FACS method; format: cell-based
T1 sequence (Q9UNQ0 whole entry): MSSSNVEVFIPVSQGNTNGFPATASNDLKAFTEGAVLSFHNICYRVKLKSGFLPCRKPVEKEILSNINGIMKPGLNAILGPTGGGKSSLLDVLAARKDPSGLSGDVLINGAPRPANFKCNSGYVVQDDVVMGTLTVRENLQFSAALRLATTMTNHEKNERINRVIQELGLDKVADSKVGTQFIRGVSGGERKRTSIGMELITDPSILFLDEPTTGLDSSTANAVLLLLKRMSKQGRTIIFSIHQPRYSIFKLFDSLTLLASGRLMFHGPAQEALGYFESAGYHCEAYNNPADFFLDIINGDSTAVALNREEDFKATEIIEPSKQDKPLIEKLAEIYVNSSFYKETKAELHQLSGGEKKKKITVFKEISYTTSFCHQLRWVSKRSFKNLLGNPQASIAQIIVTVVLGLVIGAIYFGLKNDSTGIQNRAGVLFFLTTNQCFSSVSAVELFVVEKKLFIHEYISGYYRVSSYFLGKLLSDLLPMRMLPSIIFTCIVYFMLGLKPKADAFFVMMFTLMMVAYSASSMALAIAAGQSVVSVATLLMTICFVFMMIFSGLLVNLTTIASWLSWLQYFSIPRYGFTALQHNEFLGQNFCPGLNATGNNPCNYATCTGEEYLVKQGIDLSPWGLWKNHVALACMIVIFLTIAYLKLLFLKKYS
Procedure, shortened: (§1)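 HEK293 cells stably transfected with ABCG2 (kept in 0.75 mg/mL G418) were seeded at 1.0 × 10^5/well and grown 72 h. They were then exposed to 5 μM mitoxantrone for 30 min at 37 °C with or without compound, washed and trypsinized. Intracellular fluorescence was read by flow cytometry (FL4, ≥10,000 events).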

Casein kinase II = Casein kinase II (Homo sapiens, UniProt P19784+P67870+P68400); test: Inhibition of human recombinant CK2a1/CK2b holoenzyme expressed in Escherichia coli BL21(DE3) pre-incubated for 10 mins before substrate addition by capillary electrophoresis based assay
Sequence of Casein kinase II (P67870 whole entry): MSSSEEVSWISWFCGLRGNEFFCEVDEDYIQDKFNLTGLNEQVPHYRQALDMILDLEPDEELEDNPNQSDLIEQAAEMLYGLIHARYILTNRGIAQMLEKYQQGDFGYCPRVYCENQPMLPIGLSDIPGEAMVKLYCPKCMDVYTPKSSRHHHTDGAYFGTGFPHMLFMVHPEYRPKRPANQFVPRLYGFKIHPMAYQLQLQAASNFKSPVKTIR
Sequence of Casein kinase II (P68400 whole entry): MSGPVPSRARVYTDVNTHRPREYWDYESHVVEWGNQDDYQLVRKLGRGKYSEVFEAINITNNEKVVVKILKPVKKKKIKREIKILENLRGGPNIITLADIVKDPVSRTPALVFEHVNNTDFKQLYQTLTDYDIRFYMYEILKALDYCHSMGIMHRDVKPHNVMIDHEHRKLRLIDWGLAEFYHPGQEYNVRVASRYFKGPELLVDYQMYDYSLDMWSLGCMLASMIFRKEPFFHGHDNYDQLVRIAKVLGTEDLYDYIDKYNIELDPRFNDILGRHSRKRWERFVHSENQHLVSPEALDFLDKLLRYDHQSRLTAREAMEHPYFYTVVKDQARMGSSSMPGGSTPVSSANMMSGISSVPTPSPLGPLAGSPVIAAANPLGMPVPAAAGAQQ
Sequence of Casein kinase II (P19784 whole entry): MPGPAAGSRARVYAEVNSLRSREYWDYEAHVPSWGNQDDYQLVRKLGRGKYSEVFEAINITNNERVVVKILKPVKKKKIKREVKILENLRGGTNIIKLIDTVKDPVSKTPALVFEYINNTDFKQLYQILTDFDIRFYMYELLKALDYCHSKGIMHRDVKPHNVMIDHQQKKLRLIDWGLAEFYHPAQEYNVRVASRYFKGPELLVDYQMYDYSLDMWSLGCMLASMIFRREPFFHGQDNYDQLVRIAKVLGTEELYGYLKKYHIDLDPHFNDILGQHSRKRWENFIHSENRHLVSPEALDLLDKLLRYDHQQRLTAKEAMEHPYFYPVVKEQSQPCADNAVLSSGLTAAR

ABCG2 [2] = test: Selectivity index, ratio of IC50 for intrinsic cytotoxicity against HEK293 cells to IC50 for ABCG2 (unknown origin) expressed in HEK293 cells; format: toxicity, cell-based; conditions: human, HEK293 cells expressing ABCG2, read-out: Selectivity Index
ABCG2 [3] = molecular target: T2, ABCG2 (Homo sapiens, UniProt Q9UNQ0); test: Inhibition of ABCG2 (unknown origin) expressed in HEK293 cells assessed as reduction in mitoxantrone efflux at 10 uM after 30 mins by FACS method; format: cell-based; conditions: HEK293 cells expressing ABCG2, probe mitoxantrone; procedure, shortened: as §1
T2 sequence (Q9UNQ0 whole entry): T1 sequence (Q9UNQ0 whole entry)

[4] = Intrinsic cytotoxicity against HEK293 cells assessed as reduction in cell viability after 72 hrs by MTT assay; format: cell-based; conditions: human, read-out: IG50
Procedure, shortened: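 Wild-type HEK293 cells were seeded at 1 × 10^4/well, incubated overnight, then treated with compound (0–250 μM) for 72 h. MTT at 0.5 mg/mL was added for 4 h at 37 °C. Formazan was dissolved in DMSO/ethanol 1:1, and absorbance was read at 570 nm minus 690 nm to give IG50.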

HEK293 = test: Selectivity index, ratio of IC50 for human recombinant CK2a1/CK2b holoenzyme expressed in Escherichia coli BL21(DE3) to IC50 for ABCG2 (unknown origin) expressed in HEK293 cells
MCF7 [5] = test: Induction of cell damage in human MCF7 cells at 20 to 100 uM after 24 hrs by Hoechst 33258 staining based fluorescence assay; format: functional
Procedure, shortened: (§2)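 MCF-7 cells in RPMI 1640 GlutaMax with 10% FCS, seeded 5.0 × 10^4 per well and left overnight. Medium was replaced with inhibitor at 20 or 100 μM, with 1% DMSO as control, for 24 h at 37 °C, 5% CO2. Nuclei were stained with Hoechst 33258 (3 μg/mL in methanol) for 30 min at room temperature in the dark and examined by fluorescence microscopy (DAPI filter) for nuclear morphology.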

MCF7 [6] = test: Induction of apoptosis in human MCF7 cells assessed as reduction in nuclear size at 20 to 100 uM after 24 hrs by Hoechst 33258 staining based fluorescence assay; format: functional, cell-based
Procedure, shortened: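 MCF-7 cells grown in RPMI 1640 GlutaMax with 10% fetal calf serum, seeded 5.0 × 10^4 cells/well and incubated overnight. Medium then replaced with medium containing compound at 20 or 100 μM; 1% DMSO as control. Incubation 24 h at 37 °C, 5% CO2. Nuclei stained with Hoechst 33258 (3 μg/mL in methanol), 30 min at room temperature in the dark. Nuclear morphology examined by fluorescence microscopy.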

MCF7 [7] = test: Inhibition of cell proliferation of human MCF7 cells assessed as DNA synthesis at 20 uM after 24 hrs by EdU-click assay; format: functional; design: scale not given: the % may be the effect or the level left
Procedure, shortened: (§3)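 MCF-7 cells were grown in RPMI 1640 GlutaMax plus 10% FCS, seeded 5.0 × 10^4/well and incubated overnight. They were then exposed to inhibitor at 20 or 100 μM for 24 or 48 h (37 °C, 5% CO2), with 1% DMSO as control. EdU was incorporated and click-coupled to TAMRA azide, with Hoechst counterstain. Microscope counts gave TAMRA-positive nuclei as a percentage of total nuclei. Values are the mean (±SD) of four assays.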

MCF7 [8] = test: Inhibition of cell proliferation of human MCF7 cells assessed as DNA synthesis at 20 uM after 48 hrs by EdU-click assay; format: functional; design: scale not given: the % may be the effect or the level left; procedure, shortened: as §3
MCF7 [9] = test: Induction of cell death in human MCF7 cells assessed as viable cell level at 20 to 100 uM after 24 hrs by Hoechst 33258 staining based fluorescence assay; format: functional
Procedure, shortened: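 MCF-7 cells grown in RPMI 1640 GlutaMax with 10% fetal calf serum, seeded at 5.0 × 10^4 cells/well and left overnight. Medium then replaced with fresh medium holding inhibitor at 20 or 100 μM, with 1% DMSO as control, for 24 h at 37 °C, 5% CO2. Nuclei stained with Hoechst 33258 (3 μg/mL in methanol, 30 min, room temperature, dark). Total cells counted and nuclear morphology examined by fluorescence microscopy.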

MCF7 [10] = test: Inhibition of cell proliferation of human MCF7 cells assessed as DNA synthesis at 100 uM after 24 hrs by EdU-click assay; format: functional, cell-based; procedure, shortened: as §3
MCF7 [11] = test: Induction of apoptosis in human MCF7 cells assessed as chromatin condensation at 20 to 100 uM after 24 hrs by Hoechst 33258 staining based fluorescence assay; format: functional, cell-based; conditions: in the assay text read “100 uM” for “20 to 100 uM”; procedure, shortened: as §2

Row | pIC50 (Casein kinase II) | Compound | pIC50 [1] | selectivity ratio (ABCG2 [2]) | inhibition at 0.5 h, 10 µM (ABCG2 [3]) [%] | CC50 at 72 h [4] [µM] | Ratio IC50 (HEK293) | other results
1 | 4.26 | O=C1CC(c2ccccc2)Cc2c1c1c(n2Cc2ccccc2)-c2ccccc2C1=O (stereo unspecified) | 6.02 | 18 | 68 | 16.9 | – | –
2 | – | COc1ccc2[nH]cc(CCNC(=O)c3cc(=O)c4c(OCc5ccc(Br)cc5)cccc4o3)c2c1 | 6.89 | – | 98 | 96 | – | –
3 | 5.15 | O=C1CCCc2c1c1c(n2CCc2ccccc2)-c2ccccc2C1=O | 6.37 | 71 | 100 | 30.7 | 16 | –
4 | – | CC(C)=CCOc1cccc2c1C(=O)c1c3c(n(C(C)C)c1-2)CCCC3=O | 5.52 | – | 74 | – | – | –
5 | 5.22 | O=C1CCCc2c1c1c(n2CCCc2ccccc2)-c2ccccc2C1=O | 6.10 | > 127 | 83 | > 100 | 8 | –
6 | – | CC1CCc2c(c3c(n2C(C)C)-c2ccccc2C3=O)C1=O (stereo unspecified) | 4.70 | – | 40 | – | – | –
7 | – | CCc1c2c(nc3ccc(O)cc13)-c1cc3c(c(=O)n1C2)COC(=O)[C@]3(O)CC [7-ETHYL-10-HYDROXYCAMPTOTHECIN] | – | – | – | 0.005 | – | –
8 | – | CC1CC(=O)c2c3c(n(CCc4ccccc4)c2C1)-c1ccccc1C3=O (stereo unspecified) | 6.64 | – | 100 | > 100 | 11 | –
9 | 5.29 | COc1cccc(CCn2c3c(c4c2-c2ccccc2C4=O)C(=O)CCC3)c1 | 6.51 | 41 | 78 | 12.7 | 16 | –
10 | – | CC(C)=CCOc1cccc2c1-c1c(c3c(n1C(C)C)CCCC3=O)C2=O | 5.80 | – | 60 | 31 | – | Activity (MCF7 [5]): Active; Activity (MCF7 [6]): Active; Activity (MCF7 [7]): 14%; Activity (MCF7 [8]): 1.3%; Activity (MCF7 [9]): 10%; inhibition (MCF7 [10]): Active; Activity (MCF7 [11]): Active
11 | – | CC1CC(=O)c2c3c(n(C(C)C)c2C1)-c1ccccc1C3=O (stereo unspecified) | 5.39 | – | 65 | – | – | –
12 | – | COc1ccc2c3c([nH]c2c1)[C@H](CC(C)C)N1C(=O)[C@H](CCC(=O)OC(C)(C)C)NC(=O)[C@@H]1C3 | – | – | – | 32 | – | –
13 | 4.46 | CC1CC(=O)c2c3c(n(Cc4ccccc4)c2C1)-c1ccccc1C3=O (stereo unspecified) | 4.82 | – | 33 | – | 2 | –
14 | – | CC(C)n1c2c(c3c1-c1ccccc1C3=O)C(=O)CCC2 | 4.46 | – | 15 | – | – | –
15 | 4.82 | O=C1CCCc2c1c1c(n2Cc2ccccc2)-c2ccccc2C1=O | 4.52 | – | 18 | – | 0.5 | –
16 | 4.82 | O=C1CC(c2ccccc2)Cc2c1c1c(n2CCc2ccccc2)-c2ccccc2C1=O (stereo unspecified) | 6.31 | 41 | 83 | 20.1 | 30 | –
17 | 5.85 | COc1ccccc1CCn1c2c(c3c1-c1ccccc1C3=O)C(=O)CCC2 | 6.68 | 130 | 106 | 27.2 | 7 | –
18 | – | COc1ccc(CCn2c3c(c4c2-c2ccccc2C4=O)C(=O)CCC3)cc1 | 6.15 | – | 131 | 68.5 | 6 | –
19 | – | O=C1c2c(O)ccc(O)c2C(=O)c2c(NCCNCCO)ccc(NCCNCCO)c21 [MITOXANTRONE] | – | – | – | 0.009 | – | –
20 | 4.96 | CC(C)n1c2c(c3c1-c1ccccc1C3=O)C(=O)C(Cc1ccccc1)(Cc1ccccc1)CC2 | 6.21 | 10 | 90 | 6 | 18 | –
